Assay results published in ChEMBL document CHEMBL3272012, “5-(Tetradecyloxy)-2-furancarboxylic acid and related hypolipidemic fatty acid-like alkyloxyarylcarboxylic acids” (J Med Chem, 1977).
Blank lines part the entries; values can stand above or below the compound they belong to.

Tests used:
Rattus norvegicus [1] = assay: Increase in cholesterol level in Wistar rat liver at 312 umol/kg/day administered through diet for 10 days; assay type: ADME, organism-based; settings: in vivo, po, 240 h
Rattus norvegicus [2] = assay: Hypolipidemic activity in Wistar rat assessed as reduction in plasma cholesterol level at 312 umol/kg/day administered through diet for 10 days; assay type: functional; settings: 240 h
Method in brief: (§1)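 Young male Wistar rats, 170-190 g at start, in groups of six, given compound mixed into Purina Lab Chow ad libitum for 4 or 10 days as stated. Daily dose was calculated from food consumption and body weight. Plasma was taken by cardiac puncture at the end and cholesterol measured by automated procedure. Results are % reduction versus a concurrent untreated control group, with Student's t test.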

Rattus norvegicus [3] = assay: Hypolipidemic activity in Wistar rat assessed as reduction in plasma triglyceride level at 312 umol/kg/day administered through diet for 10 days; assay type: functional; settings: 240 h
Method in brief: (§2)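 Young male Wistar rats, 170-190 g initial weight, six per group, fed drug mixed thoroughly into Purina Lab Chow ad libitum for the stated days; daily dose calculated from food consumption and body weight. Bled by cardiac puncture at end; plasma cholesterol and triglycerides by automated procedures, expressed as percent reduction versus simultaneous untreated controls; Student's t test.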

Rattus norvegicus [4] = assay: Increase in liver weight in Wistar rat at 312 umol/kg/day administered through diet for 10 days; assay type: ADME, organism-based; settings: in vivo, po, 240 h
Rattus norvegicus [5] = assay: Increase in liver weight in Wistar rat at 404 umol/kg/day administered through diet for 4 days; assay type: ADME, organism-based; settings: in vivo, po, 96 h
Rattus norvegicus [6] = assay: Increase in liver weight in Wistar rat at 332 umol/kg/day administered through diet for 4 days; assay type: ADME, organism-based; settings: in vivo, po, 96 h
Rattus norvegicus [7] = assay: Hypolipidemic activity in Wistar rat assessed as reduction in plasma triglyceride level at 332 umol/kg/day administered through diet for 4 days; assay type: functional; settings: 96 h; method in brief: as §2
Rattus norvegicus [8] = assay: Hypolipidemic activity in Wistar rat assessed as reduction in plasma cholesterol level at 332 umol/kg/day administered through diet for 4 days; assay type: functional; settings: 96 h; method in brief: as §1
Rattus norvegicus [9] = assay: Increase in liver weight in Wistar rat at 463 umol/kg/day administered through diet for 4 days; assay type: ADME, organism-based; settings: in vivo, po, 96 h
Rattus norvegicus [10] = assay: Hypolipidemic activity in Wistar rat assessed as reduction in plasma cholesterol level at 463 umol/kg/day administered through diet for 4 days; assay type: functional; settings: 96 h
Method in brief: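 Young male Wistar rats, 170-190 g initial weight, groups of six, given compound mixed thoroughly into Purina Lab Chow ad libitum for 4 or 10 days as stated. Daily dose calculated from food consumption and body weight. Bled by cardiac puncture at end of treatment; plasma cholesterol measured by automated procedure. Expressed as percent reduction versus simultaneous untreated control group; Student's t test.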

Rattus norvegicus [11] = assay: Hypolipidemic activity in Wistar rat assessed as reduction in plasma triglyceride level at 463 umol/kg/day administered through diet for 4 days; assay type: functional; settings: 96 h

Activity (Rattus norvegicus [1]): 8% | Activity (Rattus norvegicus [4]): 15%
Compound: CCCCCCCCCCCCCCOc1ccc(C(=O)CC(=O)OCCNC(C)=O)cc1
inhibition in vivo at 312 µmol/kg (Rattus norvegicus [2]): 35% | inhibition in vivo at 312 µmol/kg (Rattus norvegicus [3]): 60%

Activity (Rattus norvegicus [5]): 6%
Compound: CCCCCCCCCCCCCCCCSc1ccc(C(=O)O)cc1

Activity (Rattus norvegicus [6]): 0%
Compound: CCCCCCCCCCCCCCOc1cc(C(=O)OC)cc(C(=O)OC)c1
inhibition in vivo at 332 µmol/kg (Rattus norvegicus [7]): 39% | inhibition in vivo at 332 µmol/kg (Rattus norvegicus [8]): 5%

Activity (Rattus norvegicus [9]): 4%
Compound: CCCCCCCCCCCCCCSc1ccc(C(=O)O)s1
inhibition in vivo at 463 µmol/kg (Rattus norvegicus [10]): 15% | inhibition in vivo at 463 µmol/kg (Rattus norvegicus [11]): 61%
